Laboratory results: ChEMBL document CHEMBL4665862, “Synthesis and biological activity of C-7, C-9 and C-10 modified taxane analogues from 1-deoxybaccatin VI” (Bioorg Med Chem, 2020)

Assays:
[1] = Potency index, ratio of paclitaxel IC50 to compound IC50 for cytotoxicity against drug-resistant human A549/T cells assessed as reduction in cell viability incubated for 72 hrs by CCK-8 assay; format: functional
[2] = system: MDA-MB-231; experiment: Cytotoxicity against human MDA-MB-231 cells assessed as reduction in cell viability incubated for 72 hrs by CCK-8 assay; format: functional, cell-based; details: MDA-MB-231, 72 h
In short: (§1)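 Exponentially growing human tumour cells were exposed for 72 h to compounds formulated in DMSO solution. Cell survival was read by the CCK-8 method, and IC50 values were taken from the dose–response curves.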

[3] = Cytotoxicity against human drug-resistant A549/T cells assessed as reduction in cell viability incubated for 72 hrs by CCK-8 assay; format: functional, cell-based; details: A549, 72 h; in short: as §1
[4] = system: A549; experiment: Cytotoxicity against human A549 cells assessed as reduction in cell viability incubated for 72 hrs by CCK-8 assay; format: functional, cell-based; details: A549, 72 h; in short: as §1

| Structure (SMILES) | Ratio [1] | IC50 [2] [µM] | IC50 [3] [µM] | IC50 [4] [µM] |
| --- | --- | --- | --- | --- |
| CC(=O)O[C@H]1C[C@H]2OC[C@@]2(OC(C)=O)[C@H]2[C@H](OC(=O)c3ccccc3)C3C[C@H](OC(=O)[C@H](O)[C@@H](NC(=O)c4ccc(C)cc4)c4ccccc4)C(C)=C([C@H]4OC(=O)O[C@@H]4[C@]12C)C3(C)C (some centres undefined) | 7 | 0.119 | 0.229 | 0.062 |
| CC(=O)O[C@H]1C[C@H]2OC[C@@]2(OC(C)=O)[C@H]2[C@H](OC(=O)c3ccccc3)C3C[C@H](OC(=O)[C@H](O)[C@@H](NC(=O)c4cccc(Br)c4)c4ccccc4)C(C)=C([C@H]4OC(=O)O[C@@H]4[C@]12C)C3(C)C (some centres undefined) |  | 2.02 | 2.89 | 0.329 |
| CC(=O)O[C@H]1C[C@H]2OC[C@@]2(OC(C)=O)[C@H]2[C@H](OC(=O)c3ccccc3)C3C[C@H](OC(=O)[C@H](O)[C@@H](NC(=O)c4ccc(F)c(F)c4)c4ccccc4)C(C)=C([C@H]4OC(=O)O[C@@H]4[C@]12C)C3(C)C (some centres undefined) |  | 1.95 | 2.89 | 0.408 |
| CC(=O)O[C@H]1C[C@H]2OC[C@@]2(OC(C)=O)[C@H]2[C@H](OC(=O)c3ccccc3)C3C[C@H](OC(=O)[C@H](O)[C@@H](NC(=O)c4ccc(F)cc4)c4ccccc4)C(C)=C([C@H]4OC(=O)O[C@@H]4[C@]12C)C3(C)C (some centres undefined) |  | 0.209 | 1.03 | 0.133 |
| CC(=O)O[C@H]1C[C@H]2OC[C@@]2(OC(C)=O)[C@H]2[C@H](OC(=O)c3ccccc3)C3C[C@H](OC(=O)[C@H](O)[C@@H](NC(=O)c4ccccc4)c4ccccc4)C(C)=C([C@H]4OC(=O)O[C@@H]4[C@]12C)C3(C)C (some centres undefined) | 7 | 0.124 | 0.229 | 0.022 |
| CC(=O)O[C@H]1C[C@H]2OC[C@@]2(OC(C)=O)[C@H]2[C@H](OC(=O)c3ccccc3)C3C[C@H](OC(=O)[C@H](O)[C@@H](NC(=O)c4ccccc4F)c4ccccc4)C(C)=C([C@H]4OC(=O)O[C@@H]4[C@]12C)C3(C)C (some centres undefined) |  | 0.182 | 4.9 | 0.115 |
| CC(=O)O[C@H]1C[C@H]2OC[C@@]2(OC(C)=O)[C@H]2[C@H](OC(=O)c3ccccc3)C3C[C@H](OC(=O)[C@H](O)[C@@H](NC(=O)c4cccc(F)c4)c4ccccc4)C(C)=C([C@H]4OC(=O)O[C@@H]4[C@]12C)C3(C)C (some centres undefined) |  | 0.183 | 2.34 | 0.068 |
| COc1cccc(C(=O)N[C@@H](c2ccccc2)[C@@H](O)C(=O)O[C@H]2CC3[C@@H](OC(=O)c4ccccc4)[C@@H]4[C@]5(OC(C)=O)CO[C@@H]5C[C@H](OC(C)=O)[C@@]4(C)[C@H]4OC(=O)O[C@@H]4C(=C2C)C3(C)C)c1 (some centres undefined) |  | 0.068 | 3.02 | 0.069 |
| CC(=O)O[C@H]1C(=O)[C@@]2(C)[C@H]([C@H](OC(=O)c3ccccc3)[C@]3(O)C[C@H](OC(=O)[C@H](O)[C@@H](NC(=O)c4ccccc4)c4ccccc4)C(C)=C1C3(C)C)[C@]1(OC(C)=O)CO[C@@H]1C[C@@H]2O [PACLITAXEL] |  | 0.02 | 1.58 | 0.013 |
